Reference: ChEMBL document CHEMBL1122917, “Vinblastin-23-oyl amino acid derivatives: chemistry, physicochemical data, toxicity, and antitumor activities against P388 and L1210 leukemias” (J Med Chem, 1985)
Values joined by “and” are separate entries in the source; they are usually repeats but may differ in a detail not shown here. Equal values may be shown once.

Experiments:
Mus musculus [1] = assay: Number of survivors of DBA2 mice on 30th day after inoculation with L1210 leukemia cell line intravenously at a dose of 8 mg/kg/day; 0/10; format: functional; conditions: route intravenous
Mus musculus [2] = assay: Number of survivors of DBA2 mice on 60th day after inoculation with L1210 leukemia cell line intravenously at a dose of 4 mg/kg/day; 0/10; format: functional; conditions: route intravenous
Mus musculus [3] = assay: Percent increase in life span at dose 4 mg/kg/day in 10 mice implanted with P388 leukemia cell line; format: functional; conditions: for ILS at 4 mg/kg/day: Mus musculus, P388
Summary of the method: (§1)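 Female DBA2 mice inoculated iv on day 0 with 10^4 P388 cells; single iv treatment on day 1 with drug as sulfate salt in physiological saline. Survival followed; %ILS from all deaths and survivors as (T/C × 100) − 100, maximal MST 30 days; survivors counted on days 30 and 60. Most experiments confirmed three times.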

Mus musculus [4] = assay: Percent increase in life span of DBA2 mice after inoculation with L1210 leukemia intravenously at a dose of 5 mg/kg per day; format: functional; conditions: for ILS at 5 mg/kg/day: Mus musculus, L1210, iv
Summary of the method: (§2)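 Female DBA2 mice inoculated iv on day 0 with 10^4 L1210 cells; drugs given iv as sulfate salts in physiological saline, mostly once on day 1. %ILS from all deaths and survivors as (T/C × 100) − 100; survivors scored on days 30 and 60.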

Mus musculus [5] = assay: Number of survivors of DBA2 mice on 60th day after inoculation with L1210 leukemia cell line intravenously at a dose of 5 mg/kg/day; 0/10; format: functional; conditions: route intravenous
Mus musculus [6] = assay: Number of survivors on 60th day at dose 6 mg/kg/day in 10 mice implanted with P388 leukemia cell line; 0/10; format: functional
Mus musculus [7] = assay: Percent increase in life span of DBA2 mice after inoculation with L1210 leukemia intravenously at a dose of 6 mg/kg per day; format: functional; conditions: route intravenous; summary of the method: as §2
Mus musculus [8] = assay: Number of survivors on 30th day at dose 4 mg/kg/day in 10 mice implanted with P388 leukemia cell line; 0/10; format: functional
Mus musculus [9] = assay: Percent increase in life span at dose 9 mg/kg/day in 10 mice implanted with P388 leukemia cell line; format: functional; summary of the method: as §1
Mus musculus [10] = assay: Percent increase in life span at dose 8 mg/kg/day in 10 mice implanted with P388 leukemia cell line; format: functional; summary of the method: as §1
Mus musculus [11] = assay: Percent increase in life span at dose 5 mg/kg/day in 10 mice implanted with P388 leukemia cell line; format: functional; summary of the method: as §1
Mus musculus [12] = assay: Number of survivors of DBA2 mice on 30th day after inoculation with L1210 leukemia cell line intravenously at a dose of 9 mg/kg/day; 0/10; format: functional; conditions: route intravenous
Mus musculus [13] = assay: Number of survivors of DBA2 mice on 30th day after inoculation with L1210 leukemia cell line intravenously at a dose of 4 mg/kg/day; 0/10; format: functional; conditions: route intravenous
Mus musculus [14] = assay: Percent increase in life span at dose 6 mg/kg/day in 10 mice implanted with P388 leukemia cell line; format: functional; summary of the method: as §1
Mus musculus [15] = assay: Percent increase in life span of DBA2 mice after inoculation with L1210 leukemia intravenously at a dose of 4 mg/kg per day; format: functional; conditions: route intravenous; summary of the method: as §2
Mus musculus [16] = assay: Percent increase in life span of DBA2 mice after inoculation with L1210 leukemia intravenously at a dose of 7 mg/kg per day; format: functional; conditions: route intravenous; summary of the method: as §2
Mus musculus [17] = assay: Number of survivors of DBA2 mice on 30th day after inoculation with L1210 leukemia cell line intravenously at a dose of 7 mg/kg/day; 0/10; format: functional; conditions: route intravenous
Mus musculus [18] = assay: Number of survivors of DBA2 mice on 30th day after inoculation with L1210 leukemia cell line intravenously at a dose of 5 mg/kg/day; 0/10; format: functional; conditions: route intravenous
Mus musculus [19] = assay: Number of survivors of DBA2 mice on 30th day after inoculation with L1210 leukemia cell line intravenously at a dose of 6 mg/kg/day; 0/10; format: functional; conditions: route intravenous
Mus musculus [20] = assay: Number of survivors of DBA2 mice on 60th day after inoculation with L1210 leukemia cell line intravenously at a dose of 7 mg/kg/day; 0/10; format: functional; conditions: route intravenous
Mus musculus [21] = assay: Percent increase in life span at dose 7 mg/kg/day in 10 mice implanted with P388 leukemia cell line; format: functional; summary of the method: as §1
Mus musculus [22] = assay: Number of survivors of DBA2 mice on 60th day after inoculation with L1210 leukemia cell line intraperitoneally at a dose of 3 mg/kg/day; 0/10; format: functional; conditions: route intraperitoneal
[23] = Acute iv toxicity against rat after a dose of injection; format: organism-based; conditions: in vivo
Mus musculus [24] = assay: Percent increase in life span of DBA2 mice after inoculation with L1210 leukemia intravenously at a dose of 3 mg/kg per day; format: functional; conditions: route intravenous; summary of the method: as §2
Mus musculus [25] = assay: Percent increase in life span at dose 3 mg/kg/day in 10 mice implanted with P388 leukemia cell line; format: functional; summary of the method: as §1
Mus musculus [26] = assay: Percent increase in life span of BDF1 mice after inoculation with P388 leukemia intraperitoneally at a dose of 6 mg/kg per day; conditions: P388, ip
[27] = Acute iv toxicity against mice after a dose of injection; format: organism-based; conditions: mouse, in vivo
[28] = Acute iv toxicity against Swiss strain of 40 mice after 4 doses of injection; format: organism-based; conditions: mouse, in vivo
Summary of the method: (§3)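 Acute toxicity in Swiss, CD1 or NMRI mice. Drugs given iv as sulfate salts. LD50 taken at day 14 from several dose levels, with 40–[…] mice per drug and strain.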

Mus musculus [29] = assay: Number of survivors of DBA2 mice on 30th day after inoculation with L1210 leukemia cell line intraperitoneally at a dose of 2 mg/kg/day; 0/10; format: functional; conditions: route intraperitoneal
Mus musculus [30] = assay: Number of survivors of DBA2 mice on 30th day after inoculation with L1210 leukemia cell line intraperitoneally at a dose of 3 mg/kg/day; 0/10; format: functional; conditions: route intraperitoneal
Mus musculus [31] = assay: Number of survivors on 60th day at dose 5 mg/kg/day in 10 mice implanted with P388 leukemia cell line; 0/10; format: functional
Mus musculus [32] = assay: Number of survivors on 60th day at dose 4 mg/kg/day in 10 mice implanted with P388 leukemia cell line; 0/10; format: functional
Mus musculus [33] = assay: Number of survivors of DBA2 mice on 60th day after inoculation with L1210 leukemia cell line intraperitoneally at a dose of 2 mg/kg/day; 0/10; format: functional; conditions: route intraperitoneal
[34] = Acute iv toxicity against CD1 strain of 40 mice after 4 doses of injection; format: organism-based; conditions: CD1, mouse, in vivo; summary of the method: as §3
Mus musculus [35] = assay: Percent increase in life span of BDF1 mice after inoculation with P388 leukemia intraperitoneally at a dose of 2 mg/kg per day; conditions: P388, ip
Mus musculus [36] = assay: Number of survivors of DBA2 mice on 60th day after inoculation with L1210 leukemia cell line intravenously at a dose of 3 mg/kg/day; 0/10; format: functional; conditions: route intravenous
Mus musculus [37] = assay: Number of survivors on 60th day at dose 4 mg/kg/day in 10 mice implanted with P388 leukemia cell line for 1st scheduled day; 0/10; format: functional
Mus musculus [38] = assay: Number of survivors on 60th day at dose 2 mg/kg/day in 10 mice implanted with P388 leukemia cell line; 0/10; format: functional
Mus musculus [39] = assay: Number of survivors on 30th day at dose 2 mg/kg/day in 10 mice implanted with P388 leukemia cell line; 0/10; format: functional
Mus musculus [40] = assay: Percent increase in life span at dose 2 mg/kg/day in 10 mice implanted with P388 leukemia cell line; format: functional; summary of the method: as §1

Row | SMILES | Survivors (Mus musculus [2]) | ILS at 5 mg/kg/day (Mus musculus [4]) [%] | Survivors (Mus musculus [5]) | Survivors (Mus musculus [6]) | Survivors (Mus musculus [8]) | ILS at 8 mg/kg/day (Mus musculus [10]) [%] | ILS at 5 mg/kg/day (Mus musculus [11]) [%] | Survivors (Mus musculus [13]) | ILS at 6 mg/kg/day (Mus musculus [14]) [%] | ILS at 4 mg/kg/day (Mus musculus [15]) [%] | ILS at 7 mg/kg/day (Mus musculus [16]) [%] | Survivors (Mus musculus [17]) | Survivors (Mus musculus [18]) | Survivors (Mus musculus [20]) | ILS at 7 mg/kg/day (Mus musculus [21]) [%] | LD50 [23] [mg/kg] | LD50 [27] [mg/kg] | Survivors (Mus musculus [29]) | ILS at 2 mg/kg/day (Mus musculus [35]) [%] | Survivors (Mus musculus [36]) | other results
1 | CCOC(=O)[C@@H](NC(=O)[C@@]1(O)[C@H](O)[C@]2(CC)C=CCN3CC[C@@]4(c5cc([C@@]6(C(=O)OC)C[C@H]7C[N@](CCc8c6[nH]c6ccccc86)C[C@](O)(CC)C7)c(OC)cc5N(C)[C@@]14C)[C@@H]32)[C@@H](C)CC | 0 | 36 | 0 | 0 | 0 | > 183 | 60.4 | 0 | 73.5 | 20 | 27 | 0 | 0 | 0 | 56 |  |  |  |  |  | Survivors (Mus musculus [1]): 0; ILS at 4 mg/kg/day (Mus musculus [3]): 60%; ILS at 6 mg/kg/day (Mus musculus [7]): 41.3%; ILS at 9 mg/kg/day (Mus musculus [9]): 34%; Survivors (Mus musculus [12]): 0; Survivors (Mus musculus [19]): 0
2 | CC[C@]1(O)C[C@@H]2CN(CCc3c([nH]c4ccccc34)[C@@](C(=O)OC)(c3cc4c(cc3OC)N(C)[C@H]3[C@@](O)(C(=O)OC)[C@H](OC(C)=O)[C@]5(CC)C=CCN6CC[C@]43[C@@H]65)C2)C1 [VINBLASTINE] | 0 | 37 | 0 | 0 | 0 | 72.9 | 47.1 | 0 | 48 | 31.9 | 35 | 0 | 0 | 0 | 59.3 | 2.9 | 10 | 0 | 54 | 0 | Survivors (Mus musculus [22]): 0; Survivors (Mus musculus [1]): 0; ILS (Mus musculus [3]): 42.3% and 112%; ILS at 3 mg/kg/day (Mus musculus [24]): 30.3%; ILS at 3 mg/kg/day (Mus musculus [25]): 30.8%; ILS at 6 mg/kg/day (Mus musculus [7]): 24.7%; ILS at 6 mg/kg/day (Mus musculus [26]): -61%; LD50 [28]: 26 mg/kg; ILS at 9 mg/kg/day (Mus musculus [9]): 49.5%; Survivors (Mus musculus [30]): 0; Survivors (Mus musculus [31]): 0; Survivors (Mus musculus [32]): 0; Survivors (Mus musculus [33]): 0; Survivors (Mus musculus [12]): 0; LD50 [34]: 28 mg/kg; Survivors (Mus musculus [37]): 0; Survivors (Mus musculus [19]): 0
3 | CCOC(=O)[C@H](Cc1c[nH]c2ccccc12)NC(=O)[C@@]1(O)[C@H](O)[C@]2(CC)C=CCN3CC[C@@]4(c5cc([C@@]6(C(=O)OC)C[C@H]7C[N@](CCc8c6[nH]c6ccccc86)C[C@](O)(CC)C7)c(OC)cc5N(C)[C@@]14C)[C@@H]32 |  |  |  |  |  |  |  |  |  |  |  |  |  |  |  |  |  |  |  |  | LD50 [28]: 94 mg/kg; LD50 [34]: 110 mg/kg
4 | CC[C@]1(O)C[C@@H]2CN(CCc3c([nH]c4ccccc34)[C@@](C(=O)OC)(c3cc4c(cc3OC)N(C)[C@H]3[C@@](O)(C(N)=O)[C@H](O)[C@]5(CC)C=CCN6CC[C@]43[C@@H]65)C2)C1 [VINDESINE] |  |  | 0 | 0 | 0 | -46 | 30.2 |  | 32 |  | -9.1 | 0 | 0 | 0 | 24 | 2.6 | 6.3 | 0 | 89.5 | 0 | Survivors (Mus musculus [22]): 0; ILS at 4 mg/kg/day (Mus musculus [3]): 25.5%; ILS (Mus musculus [4]; route intravenous): 11.5% and 25.7%; Survivors (Mus musculus [38]): 0; ILS at 3 mg/kg/day (Mus musculus [25]): 23%; ILS at 6 mg/kg/day (Mus musculus [26]): -47%; Survivors (Mus musculus [39]): 0; Survivors (Mus musculus [30]): 0; ILS at 2 mg/kg/day (Mus musculus [40]): 27.1%; Survivors (Mus musculus [31]): 0; Survivors (Mus musculus [32]): 0; Survivors (Mus musculus [33]): 0; Survivors (Mus musculus [37]): 0
5 | CC[C@]1(O)C[C@H]2CN(CCc3c([nH]c4ccccc34)[C@@](C(=O)OC)(c3cc4c(cc3OC)N(C=O)[C@H]3[C@@](O)(C(=O)OC)[C@H](OC(C)=O)[C@]5(CC)C=CCN6CC[C@]43[C@@H]65)C2)C1 [VINCRISTINE] | 0 | 36 | 0 |  |  |  |  | 0 |  | 24 |  |  | 0 |  |  | 1 | 1 | 0 | 53 | 0 | ILS at 3 mg/kg/day (Mus musculus [24]): 28.8%; Survivors (Mus musculus [38]): 0; Survivors (Mus musculus [39]): 0; ILS at 2 mg/kg/day (Mus musculus [40]): -46%
